Assay results taken from ChEMBL document CHEMBL2040816, “Design, synthesis, and structure-activity relationship studies of novel millepachine derivatives as potent antiproliferative agents” (Eur J Med Chem, 2012).

How the values were obtained:
Assay type in all cases: functional, cell-based
HepG2 = assay: Antiproliferative activity against human HepG2 cells after 24 hrs by MTT assay; conditions: HepG2, 24 h
How it was run: (§1)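 MTT assay. 1 × 10⁴ cells per well were plated and incubated 24 h before dye was added (20 µL of 5 mg/mL MTT in PBS per well), then incubated until a purple precipitate formed. Precipitate dissolved in 150 µL DMSO after medium removal, then absorbance read.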

HT-29 = assay: Antiproliferative activity against human HT-29 cells after 24 hrs by MTT assay; conditions: HT-29, 24 h; how it was run: as §1
SK-OV-3 = assay: Antiproliferative activity against human SKOV3 cells after 24 hrs by MTT assay; conditions: SK-OV-3, 24 h; how it was run: as §1
SW-620 = assay: Antiproliferative activity against human SW620 cells after 24 hrs by MTT assay; conditions: SW-620, 24 h; how it was run: as §1
K562 = assay: Antiproliferative activity against human K562 cells after 24 hrs by MTT assay; conditions: K562, 24 h; how it was run: as §1
HCT-116 = assay: Antiproliferative activity against human HCT116 cells after 24 hrs by MTT assay; conditions: HCT-116, 24 h; how it was run: as §1

| IC50 (HepG2) | IC50 (HT-29) | IC50 (SK-OV-3) | IC50 (SW-620) | IC50 (K562) | IC50 (HCT-116) | Structure (SMILES) |
| --- | --- | --- | --- | --- | --- | --- |
| > 10 µM | 9.05 µM | 9.33 µM | 7.87 µM | 7.85 µM | 9.71 µM | COc1ccc(C(=O)/C=C/c2cccc(C(F)(F)F)c2)c2c1C=CC(C)(C)O2 |
| 4.28 µM | 3.79 µM | 2.35 µM | 2.25 µM | 3.02 µM | 4.53 µM | COc1ccc(C(=O)/C=C/c2ccc3ccccc3n2)c2c1C=CC(C)(C)O2 |
| > 10 µM | > 10 µM | > 10 µM | > 10 µM | > 10 µM | > 10 µM | COc1ccc(C(=O)/C=C/c2cccc(O)c2)c2c1C=CC(C)(C)O2 |
| > 10 µM | > 6.6 µM | 7.2 µM | > 10 µM | > 10 µM | > 10 µM | COc1ccc(C(=O)/C=C/c2ccc(-n3ccnc3)cc2)c2c1C=CC(C)(C)O2 |
| > 10 µM | > 10 µM | > 10 µM | > 10 µM | > 10 µM | > 10 µM | CCOc1cc(/C=C/C(=O)c2ccc(OC)c3c2OC(C)(C)C=C3)ccc1O |
| > 10 µM | > 10 µM | > 10 µM | > 10 µM | > 10 µM | > 10 µM | COc1ccc(C(=O)/C=C/c2cccc(Cl)c2)c2c1C=CC(C)(C)O2 |
| 7.56 µM | > 10 µM | 4.88 µM | 6.57 µM | > 10 µM | > 10 µM | COc1ccc(/C=C/C(=O)c2ccc(OC)c3c2OC(C)(C)C=C3)c(F)c1 |
| > 10 µM | > 10 µM | > 10 µM | > 10 µM | > 10 µM | > 10 µM | COc1ccc(C(=O)/C=C/c2cccc3ccccc23)c2c1C=CC(C)(C)O2 |
| > 10 µM | > 10 µM | > 10 µM | > 10 µM | > 10 µM | > 10 µM | COc1ccc(C(=O)/C=C/c2ccc(N(c3ccccc3)c3ccccc3)cc2)c2c1C=CC(C)(C)O2 |
| > 10 µM | > 10 µM | > 10 µM | > 10 µM | > 10 µM | > 10 µM | COc1ccc(/C=C/C(=O)c2ccc(OC)c3c2OC(C)(C)C=C3)cn1 |
| > 10 µM | > 10 µM | 9.36 µM | > 10 µM | > 10 µM | > 10 µM | COc1cccc(/C=C/C(=O)c2ccc(OC)c3c2OC(C)(C)C=C3)c1 |
| > 10 µM | > 10 µM | > 10 µM | > 10 µM | > 10 µM | > 10 µM | COc1ccccc1/C=C/C(=O)c1ccc(OC)c2c1OC(C)(C)C=C2 |
| 2.61 µM | 3.73 µM | 3.42 µM | 3.52 µM | 7.77 µM | 8.88 µM | COc1ccc(C(=O)/C=C/c2ccc([N+](=O)[O-])cc2)c2c1C=CC(C)(C)O2 |
| > 10 µM | > 10 µM | > 10 µM | > 10 µM | > 10 µM | > 10 µM | COc1cc(/C=C/C(=O)c2ccc(OC)c3c2OC(C)(C)C=C3)cc(OC)c1O |
| 5.76 µM | 2.12 µM | 8.39 µM | 5 µM | 5.4 µM | 6.63 µM | COc1ccc(C(=O)/C=C/c2ccccn2)c2c1C=CC(C)(C)O2 |
| > 10 µM | > 10 µM | > 10 µM | > 10 µM | > 10 µM | > 10 µM | COc1ccc(C(=O)/C=C/c2ccc(Cl)cc2)c2c1C=CC(C)(C)O2 |
| > 10 µM | > 10 µM | > 10 µM | > 10 µM | > 10 µM | > 10 µM | COc1ccc(C(=O)/C=C/c2cccc(F)c2)c2c1C=CC(C)(C)O2 |
| 0.73 µM | 1.87 µM | 2.75 µM | 0.57 µM | 3.5 µM | 1.92 µM | COc1ccc(C(=O)/C=C/c2ccc(N(C)C)cc2)c2c1C=CC(C)(C)O2 |
| > 10 µM | 7.58 µM | 9.94 µM | 7.7 µM | 9.03 µM | 9.44 µM | COc1ccc(C(=O)/C=C/c2ccc(Cl)c(Cl)c2)c2c1C=CC(C)(C)O2 |

More lines, now with the values behind:

| Structure (SMILES) | IC50 (HepG2) | IC50 (HT-29) | IC50 (SK-OV-3) | IC50 (SW-620) | IC50 (K562) | IC50 (HCT-116) |
| --- | --- | --- | --- | --- | --- | --- |
| COc1ccc(C(=O)/C=C/c2ccc(F)cc2)c2c1C=CC(C)(C)O2 | > 10 µM | > 10 µM | > 10 µM | > 10 µM | > 10 µM | > 10 µM |
| COc1ccc(C(=O)/C=C/c2ccc(O)c(Br)c2)c2c1C=CC(C)(C)O2 | > 10 µM | > 10 µM | > 10 µM | > 10 µM | > 10 µM | > 10 µM |
| COc1cc(OC)c(OC)cc1/C=C/C(=O)c1ccc(OC)c2c1OC(C)(C)C=C2 | > 10 µM | > 10 µM | > 10 µM | > 10 µM | > 10 µM | > 10 µM |
| COc1ccc(C(=O)/C=C/c2cc(Cl)ccc2O)c2c1C=CC(C)(C)O2 | 6.64 µM | 4.97 µM | 6.27 µM | 4.23 µM | 5.51 µM | 5.24 µM |
| COc1ccc(C(=O)/C=C/c2ccc(Br)cc2)c2c1C=CC(C)(C)O2 | > 10 µM | > 10 µM | > 10 µM | > 10 µM | > 10 µM | > 10 µM |
| COc1ccc(C(=O)/C=C/c2ccsc2)c2c1C=CC(C)(C)O2 | > 10 µM | > 10 µM | > 10 µM | > 10 µM | > 10 µM | > 10 µM |
| COc1ccc(C(=O)/C=C/c2ccc(O)cc2)c2c1C=CC(C)(C)O2 | > 10 µM | > 10 µM | > 10 µM | > 10 µM | > 10 µM | > 10 µM |
| COc1ccc(C(=O)/C=C/c2ccco2)c2c1C=CC(C)(C)O2 | > 10 µM | > 10 µM | > 10 µM | > 10 µM | > 10 µM | > 10 µM |
| COc1ccc(C(=O)/C=C/c2ccccc2)c2c1C=CC(C)(C)O2 | > 10 µM | > 10 µM | > 10 µM | > 10 µM | > 10 µM | > 10 µM |
| COc1ccc(C(=O)/C=C/c2cc(OC)c(OC)c(OC)c2)c2c1C=CC(C)(C)O2 | > 10 µM | > 10 µM | 9.7 µM | 9.15 µM | > 10 µM | 7.65 µM |
| COc1ccc(C(=O)/C=C/c2ccc3ccccc3c2)c2c1C=CC(C)(C)O2 | 0.21 µM | 4.48 µM | 7.65 µM | 2.14 µM | 3.67 µM | 5.82 µM |
| COc1ccc(C(=O)/C=C/c2cccs2)c2c1C=CC(C)(C)O2 | > 10 µM | > 10 µM | > 10 µM | > 10 µM | > 10 µM | > 10 µM |
| COc1ccc(C(=O)/C=C/c2ccc(C(F)(F)F)cc2)c2c1C=CC(C)(C)O2 | > 10 µM | > 10 µM | > 10 µM | > 10 µM | > 10 µM | > 10 µM |
| COc1ccc(C(=O)/C=C/c2ccc(N3CCCC3)cc2)c2c1C=CC(C)(C)O2 | 4.74 µM | 8.36 µM | 7.37 µM | 7.15 µM | 6.18 µM | 8.59 µM |
| COc1ccc(C(=O)/C=C/c2ccc(-c3ccccc3)cc2)c2c1C=CC(C)(C)O2 | > 10 µM | > 10 µM | > 10 µM | > 10 µM | > 10 µM | > 10 µM |
| COc1ccc(C(=O)/C=C/c2ccc(OC)c(OC)c2OC)c2c1C=CC(C)(C)O2 | > 10 µM | > 10 µM | > 10 µM | > 10 µM | > 10 µM | > 10 µM |
| COc1ccc(C(=O)/C=C/c2cccc([N+](=O)[O-])c2)c2c1C=CC(C)(C)O2 | 2.83 µM | 4.26 µM | 9.72 µM | 4.09 µM | 5.87 µM | 8.05 µM |
| COc1ccc(C(=O)/C=C/c2ccccc2Cl)c2c1C=CC(C)(C)O2 | > 10 µM | > 10 µM | > 10 µM | > 10 µM | > 10 µM | > 10 µM |
